MrgX1 antag = antagonists of human MrgX1 receptor | B-score at 10 µM | MRGX1-HEK293 calcium flux, Fluo-4, BAM8-22 antagonism; active compounds read low | actives 1.3% (n = 310,000) | AID 588676;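 active = calcium-response B-score plate-corrected more than 3 library SD below zero, starting fluorescence within 5 deviations, no agonist response on first addition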;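 also: peak minus trough fluorescence over baseline after final BAM8-22 challenge near maximal dose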
Target sequence (Q96LB2 whole entry, looked up): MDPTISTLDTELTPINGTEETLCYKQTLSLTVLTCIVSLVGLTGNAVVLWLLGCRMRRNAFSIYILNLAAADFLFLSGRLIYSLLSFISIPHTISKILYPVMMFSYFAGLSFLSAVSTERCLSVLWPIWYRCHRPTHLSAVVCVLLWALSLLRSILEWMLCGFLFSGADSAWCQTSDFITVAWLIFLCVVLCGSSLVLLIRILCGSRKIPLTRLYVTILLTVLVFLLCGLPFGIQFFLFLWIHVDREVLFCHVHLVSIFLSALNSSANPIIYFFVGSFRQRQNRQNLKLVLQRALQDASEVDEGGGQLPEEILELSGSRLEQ
RGS4 pot = RGS4 potentiation or activation; actives 0.92% (n = 310,000); B-score at 10 µM; HEK293 M3R/inducible RGS4, carbachol calcium flux Fluo4; active compounds read low; AID 463111;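 active = B-score of the integrated calcium signal more than 4 SD below the library mean, with starting fluorescence not abnormally high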;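 also: negative B-score means reduced calcium response which marks RGS4 activation or potentiation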
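Reagent: ECmax carbachol challenge; Test system: M3R-expressing HEK293 line, RGS4 induced by doxycycline; Schedule: overnight RGS4 induction, 30 min dye load 37 °C, 20 min compound RT; Detection: calcium dye Fluo4 fluorescence; Read-out: Agonist-evoked peak-minus-minimum fluorescence over baseline, integrated ratio, B score.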
RGS4 inh = inhibitors of human RGS4; P49798; HEK293 M3R/RGS4 inducible, Fluo-4 calcium flux; active compounds read high; triggered by carbachol at its EC20; B-score at 10 µM; actives 0.45% (n = 310,000); AID 463165;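 active = B-score, a plate-corrected calcium signal, over three deviations above library mean, with baseline fluorescence within five deviations of library mean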;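 also: RGS4 expression induced by doxycycline in cells with stable M3 receptor; B-score is computed from the integrated fluorescence ratio over baseline after carbachol; higher B-score means a larger calcium signal and so more RGS4 inhibition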
Target sequence (P49798 whole entry, looked up): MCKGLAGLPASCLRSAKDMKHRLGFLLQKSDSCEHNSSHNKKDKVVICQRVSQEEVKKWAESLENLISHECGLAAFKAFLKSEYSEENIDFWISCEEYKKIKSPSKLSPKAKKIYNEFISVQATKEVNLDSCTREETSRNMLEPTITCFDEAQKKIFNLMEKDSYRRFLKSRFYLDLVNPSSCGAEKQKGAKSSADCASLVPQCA
MrgX1 agonist = human MrgX1 receptor agonism, primary screen. actives 0.44% (n = 310,000). B-score at 10 µM. Q96LB2. AID 588627. MrgX1-HEK293 cells, Fluo-4 calcium fluorescence, agonist mode; active compounds read high;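 active = calcium response B-score plate-corrected fluorescence ratio at least 3 library SD, with starting fluorescence B-score inside 5 SD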
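Test system: HEK293 cells stably expressing human MrgX1 receptor; amount: 15,000 cells per well; doses: compound delivered in addition one of three; times: overnight plating before 1 h dye loading; detection: Fluo-4 NW calcium-flux fluorescence, kinetic read; read-out basis: B-scored fluorescence response ratio; controls: positive and negative controls per plate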
MrgX1 allo act = human MrgX1 positive allosteric modulation, primary screen; B-score at 10 µM; actives 0.63% (n = 310,000); Q96LB2; MrgX1-HEK293, Fluo-4 calcium flux, FDSS; active compounds read high;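 active = plate-corrected calcium response at least 3 library SD above typical, normal starting fluorescence, not activating the receptor alone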;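 also: compound read alongside a low EC10 to EC30 dose of BAM8-22 agonist; peak minus trough fluorescence over baseline measured at the second addition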
MrgX1 antag conf = human MrgX1 receptor antagonism, re-confirmation screen; MrgX1-HEK293, BAM8-22 calcium flux, Fluo-4; active compounds read low; shares compounds with MrgX1 antag; remaining BAM8-22 calcium response % of control (active compounds read low), % at 10 µM; actives 19% (n = 2,300); AID 602420;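 active = remaining agonist calcium response no higher than 100% minus 3 SD of agonist-only control wells, with starting fluorescence near control levels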;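 also: agonist BAM8-22 given at a near maximal EC90 to ECmax level; peak minus minimum fluorescence divided by baseline after agonist addition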
HEK293 Ca flux = counter-screen for MrgX1 antagonists: effect in parental HEK293 cells. shares compounds with MrgX1 antag. Fluo-4 calcium fluorescence, FDSS. fluorescence ratio F(max-min)/F0 at 10 µM. actives 2% (n = 4,000);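 active = duplicate-averaged calcium fluorescence ratio at least three times the standard deviation of buffer wells, a nonspecific response in parental cells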
HEK293 Ca counter = MrgX1 allosteric activator counter-screen hit in parental HEK293 cells. fluorescence ratio F(max-min)/F0 at 10 µM. shares compounds with MrgX1 antag. actives 0.4% (n = 4,000). parental HEK293 calcium flux, Fluo-4 fluorescence ratio; active compounds read high. AID 624114;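 active = calcium fluorescence ratio, averaged over duplicates, at least 3 SD of the buffer-well ratio, meaning a nonspecific response in receptor-free cells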;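 also: untransfected parental HEK293 lacking MrgX1 used as counterscreen for MrgX1 allosteric activators; fluorescence change taken during the second addition on a kinetic imager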
HEK293 Ca cntr2 = activity in parental HEK293 cells lacking MrgX1 receptor. shares compounds with MrgX1 antag. Fluo-4 calcium fluorescence (FDSS); active compounds read high. actives 8.7% (n = 4,000). fluorescence ratio F(max-min)/F0 at 10 µM;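 active = calcium fluorescence ratio at least three times the spread of buffer wells, meaning a non-specific response in parental cells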
An asterisk follows results filed as active; i = inactive; . = no result given. The list is not random: actives were taken first. Their share in the collection is about 3.5%.

SMILES	MrgX1 antag	RGS4 pot	RGS4 inh	MrgX1 agonist	MrgX1 allo act	MrgX1 antag conf	HEK293 Ca flux	HEK293 Ca counter	HEK293 Ca cntr2
CN1CCN(c2ncnc3c2c(-c2ccccc2)cn3-c2ccc(F)cc2)CC1	i	i	i	i	i	.	.	.	.
COc1ccc(N2C(=O)CCC(C(=O)N3CCOCC3)C2c2ccc(F)cc2)cc1 (centres undefined)	-4.8*	i	i	i	i	i	i	i	i
O=C(Nc1ccc(F)cc1)Nc1ccc2c(c1)OCO2	-4.8*	i	i	i	i	i	i	i	i
CCOC(=O)C1CCN(C2=NC(=O)/C(=C/c3ccc(Cl)cc3)S2)CC1	i	i	i	i	i	.	.	.	.
Cc1cc(NC(=O)CCCC(=O)O)nc(C)n1	-6.4*	i	i	i	i	i	i	i	i
CCOC(=O)CNc1c(N2CCN(c3ccccn3)CC2)c(=O)c1=O	-6.5*	i	i	i	i	i	i	i	i
CCOC(=O)c1cc2c3ccccc3n(CC)c2nc1N	-5.8*	i	i	i	i	i	i	i	i
CSc1ccc(CN(C)C(=O)C(c2ccccc2)c2ccccc2)cc1	i	i	i	i	i	.	.	.	.
CC(=O)Oc1c(-c2ccc(Br)o2)oc2ccccc2c1=O	-5.5*	i	i	i	i	i	i	i	i
CSc1ccccc1OCc1cc(C(=O)N2CCCC(C)C2)no1 (centres undefined)	-5.7*	i	i	i	i	i	i	i	i
C=CCn1c(-c2ccc(S(=O)(=O)N3CCOCC3)cc2)csc1=Nc1ccccc1	-7.9*	i	i	i	i	i	i	i	i
CCCOc1ccc(-c2nn(-c3ccccc3)cc2/C=C2\SC(=S)N(C3CCS(=O)(=O)C3)C2=O)cc1 (centres undefined)	i	i	i	i	i	.	.	.	.
Nc1ncnc2c1ncn2CCN1CCCCC1	-5.7*	i	i	i	i	i	i	i	i
Cc1cnc(NC(=O)C2CCC(C(C)(C)C)CC2)s1 (centres undefined)	i	i	i	i	i	.	.	.	.
COc1ccc(NS(=O)(=O)c2cc(C(=O)N3CCN(C/C=C/c4ccccc4)CC3)ccc2C)cc1	i	i	i	i	i	.	.	.	.
O=C(CSc1nnc(CNC(=O)c2ccc(F)cc2)o1)Nc1nccs1	i	i	i	i	i	.	.	.	.
O=C(COc1coc(CN2CCc3ccccc3C2)cc1=O)Nc1cccc(Cl)c1	i	i	i	i	i	.	.	.	.
CC(C)N(Cc1nccn1C)C(=O)CC1C(=O)NCCN1Cc1ccc(F)c(F)c1 (centres undefined)	-6.5*	i	i	i	i	72%*	i	i	i
O=C1CC(c2ccccc2Cl)=NN(c2ncnc3ccccc23)C1=O	i	i	i	i	i	.	.	.	.
COCCNC(=S)Nc1cc2oc3ccccc3c2cc1OC	i	i	i	i	i	.	.	.	.
CCCn1c(SCc2ccccn2)nc2c1c(=O)n(C)c(=O)n2C	-7.8*	i	i	i	i	i	i	i	i
CCN(CC)c1ccc(N2C(=NC(=O)C3CCCO3)SC3CS(=O)(=O)CC32)cc1 (centres undefined)	i	i	i	i	i	.	.	.	.
O=C(/C(=C(\O)c1ccccc1)c1ncc[nH]1)c1ccccc1	-9.7*	i	i	i	i	i	i	i	i
CCOC(=O)N1CCN(C(=O)CCCn2nnnc2CN2CCC(C)CC2)CC1	i	i	i	i	i	.	.	.	.
COc1ccc(NC(=O)C(C)N2C(=O)c3ccccc3C2=O)c(OC)c1 (centres undefined)	i	i	i	i	i	.	.	.	.
SMILES	MrgX1 antag	RGS4 pot	RGS4 inh	MrgX1 agonist	MrgX1 allo act	MrgX1 antag conf	HEK293 Ca flux	HEK293 Ca counter	HEK293 Ca cntr2
Cc1cccc(-c2nc(CSCC(=O)N3CCN(c4ccccn4)CC3)c(C)o2)c1	-8*	i	i	i	i	58%*	i	i	i
Cc1nc(Cc2nnc(SC(C)C(=O)Nc3cccc(C#N)c3)o2)cs1 (centres undefined)	-5.9*	i	i	i	i	i	i	i	i
C=CCn1c(SCc2cccc(C#N)c2)nnc1-c1ccccc1O	-4.6*	i	i	i	i	i	i	i	i
Cc1ccc(N2CN(Cc3ccco3)CNC2=S)c(C)c1	-6.3*	i	i	i	i	i	i	i	i
CC(C)Cc1nnc(NC(=O)CCC(=O)NC2CCCC2)s1	i	i	i	i	i	.	.	.	.
Cc1ccccc1CN(c1ccc(C(=O)N2CCN(C)CC2)cc1)S(C)(=O)=O	i	i	i	i	i	.	.	.	.
Cc1ccc2nc(SCCC#N)nc(C)c2c1	-8.1*	i	i	i	i	i	i	i	i
CSc1cccc(NS(=O)(=O)c2ccc3c(c2)oc(=O)n3C)c1	-6.2*	i	i	i	i	76%*	i	i	i
CCOC(=O)[C@@H]1[C@H]2COc3ccc(Br)cc3[C@@H]2N2C(=O)N(c3ccccc3)C(=O)[C@@]12C	i	i	i	i	i	.	.	.	.
O=C(C(=O)N1CCN(c2cccc(Cl)c2)CC1)c1c[nH]c2ccccc12	i	i	i	i	i	.	.	.	.
O=C(Nc1ccccc1C(=O)O)c1cc(S(=O)(=O)Nc2cccc(F)c2)ccc1Cl	i	i	i	i	i	.	.	.	.

Screening results as filed in PubChem BioAssay.
